# Assays:
# Mus musculus [1] = experiment: Toxicity in ICR mouse allografted with mouse S180A assessed as mortality at 125 mg/kg, ip qd for 5 days; format: organism-based; set-up: dose 125 mg/kg, route intraperitoneal; details: in vivo, 120 h
# Method in brief: (§1)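 Ascites Sarcoma 180 (1 × 10^7 cells) implanted into ICR mice, six per group; compound in saline ip once daily days 1-5; sacrifice on day 7; total packed cell volume (ascites volume × PCV) compared with controls as T/C %; mortality recorded.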
# Rattus norvegicus [2] = experiment: Diabetogenic activity in iv dosed Wistar rat assessed as increase in blood sugar level administered as single dose by glucose oxidase method; format: ADME, organism-based; details: in vivo
# Method in brief: (§2)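 Male Wistar rats, about 200 g, five per group, fasted 16 h. Single iv dose into the femoral vein in physiological saline, equimolar across compounds. Caudal-vein blood sampled at set times over 24 h. Sugar measured by glucose oxidase.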
# [3] = Antitumor activity against mouse S180A allografted in ICR mouse assessed as tumor growth at 125 mg/kg, ip qd for 5 days measured on day 7 relative to control; format: functional; details: route intraperitoneal
# Method in brief: (§3)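 Ascites Sarcoma 180 (1 × 10^7 cells) implanted into ICR mice, six animals per group. Five daily ip injections in saline (days 1–5). Sacrificed day 7. T/C % computed from total packed cell volume (ascites volume × PCV) vs controls. Grades: 100-66 = -, 65-41 = +, 40-11 = ++, 10-0 = +++.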
# [4] = (§4) Acute toxicity in ip dosed JCL-ICR mouse assessed as animal death; format: organism-based; details: JCL-ICR, in vivo
# Method in brief: (§5)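 Groups of ten female JCL-ICR mice given single ip dose in physiological saline; deaths followed over 7 days; LD50 (and LD10) derived by Litchfield–Wilcoxon method.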
# Mus musculus [5] = experiment: as §4; format: organism-based; details: in vivo; method in brief: as §5
# [6] = Ratio of compound LD50 to streptozotocin LD50 for JCL-ICR mouse; format: ADME, organism-based; details: in vivo
# [7] = Antitumor activity against mouse S180A allografted in ICR mouse assessed as tumor growth at 50 mg/kg, ip qd for 5 days measured on day 7 relative to control; format: functional; details: route intraperitoneal; method in brief: as §3
# Mus musculus [8] = experiment: Toxicity in ICR mouse allografted with mouse S180A assessed as mortality at 50 mg/kg, ip qd for 5 days; format: organism-based; set-up: dose 50 mg/kg, route intraperitoneal; details: in vivo, 120 h; method in brief: as §1
# L1210 [9] = experiment: Antitumor activity against mouse L1210 cells allografted in BDF1 mouse assessed as increase in host lifespan at 125 mg/kg, ip qd for 5 days relative to control; format: functional; details: 120 h, route intraperitoneal
# Method in brief: (§6)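 L1210 (1 × 10^5 cells) implanted into BDF1 mice, six per group; compound in saline ip once daily days 1-5; effect read as % increase in life span, ILS = [(treated life span/control life span) − 1] × 100.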
# Mus musculus [10] = experiment: Toxicity in BDF1 mouse allografted with mouse L1210 cells assessed as mortality at 125 mg/kg, ip qd for 5 days; format: organism-based; set-up: dose 125 mg/kg, route intraperitoneal; details: in vivo, 120 h; method in brief: as §6
# Escherichia coli = experiment: Antibacterial activity against Escherichia coli NIHJ JC-2 assessed as growth inhibition after 18 hrs by broth dilution method; format: functional; details: NIHJ JC-2, 18 h
# Method in brief: (§7)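 Twofold serial dilutions in heart infusion broth. Inoculum was a 24-h heart infusion broth culture diluted 100-fold in physiological saline. Tubes incubated 30 °C for 18 h; the table footnote gives 32 °C for 24 h. MIC in µg/ml is the lowest level giving complete growth inhibition.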
# Shigella sonnei = experiment: Antibacterial activity against Shigella sonnei assessed as growth inhibition after 18 hrs by broth dilution method; format: functional; method in brief: as §7
# Salmonella typhi = experiment: Antibacterial activity against Salmonella typhi IFM 3020 assessed as growth inhibition after 18 hrs by broth dilution method; format: functional, Salmonella enterica subsp. enterica serovar Typhi; details: Salmonella enterica, IFM 3020, 18 h
# Method in brief: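 Twofold serial dilutions in heart infusion broth; inoculum from 24 h heart infusion broth culture diluted 100-fold in physiological saline; tubes incubated 30 °C for 18 h; MIC (µg/ml) = lowest level giving complete growth inhibition.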
# Klebsiella pneumoniae = experiment: Antibacterial activity against Klebsiella pneumoniae ATCC 10031 assessed as growth inhibition after 18 hrs by broth dilution method; format: functional; details: ATCC 10031, 18 h; method in brief: as §7
# Pseudomonas fluorescens = experiment: Antibacterial activity against Pseudomonas fluorescens NIHJ B-254 assessed as growth inhibition after 18 hrs by broth dilution method; format: functional; details: NIHJ B-254, 18 h; method in brief: as §7
# Staphylococcus aureus = experiment: Antibacterial activity against Staphylococcus aureus FDA 209P JC-1 assessed as growth inhibition after 18 hrs by broth dilution method; format: functional; details: FDA 209P JC-1, 18 h; method in brief: as §7
# Proteus vulgaris = experiment: Antibacterial activity against Proteus vulgaris AHU 1469 assessed as growth inhibition after 18 hrs by broth dilution method; format: functional; details: AHU 1469, 18 h; method in brief: as §7
# Bacillus subtilis = experiment: Antibacterial activity against Bacillus subtilis ATCC 6633 assessed as growth inhibition after 18 hrs by broth dilution method; format: functional; details: ATCC 6633, 18 h; method in brief: as §7
# Mus musculus [11] = experiment: Ratio of compound LD10 to streptozotocin LD10 for JCL-ICR mouse; format: ADME, organism-based; details: in vivo
# Micrococcus luteus = experiment: Antibacterial activity against Sarcina lutea ATCC 9341 assessed as growth inhibition after 18 hrs by broth dilution method; format: functional; details: ATCC 9341, 18 h; method in brief: as §7
# Enterococcus faecalis = experiment: Antibacterial activity against Streptococcus faecalis ATCC 10541 assessed as growth inhibition after 18 hrs by broth dilution method; format: functional; details: ATCC 10541, 18 h; method in brief: as §7
# L1210 [12] = experiment: Antitumor activity against mouse L1210 cells allografted in ip dosed BDF1 mouse assessed as 30% increase in host lifespan administered for qd for 5 days; format: functional
# L1210 [13] = experiment: Antitumor activity against mouse L1210 cells allografted in BDF1 mouse assessed as increase in host lifespan at 50 mg/kg, ip qd for 5 days relative to control; format: functional; details: 120 h, route intraperitoneal; method in brief: as §6
# L1210 [14] = experiment: Antitumor activity against mouse L1210 cells allografted in BDF1 mouse assessed as increase in host lifespan at 200 mg/kg, ip qd for 5 days relative to control; format: functional; details: 120 h, route intraperitoneal; method in brief: as §6
# [15] = Acute toxicity in iv dosed dog; format: organism-based, Canis lupus familiaris; details: in vivo
# Mus musculus [16] = experiment: Toxicity in BDF1 mouse allografted with mouse L1210 cells assessed as mortality at 50 mg/kg, ip qd for 5 days; format: organism-based; set-up: dose 50 mg/kg, route intraperitoneal; details: in vivo, 120 h; method in brief: as §6
# Mus musculus [17] = experiment: Toxicity in ICR mouse allografted with mouse S180A assessed as mortality at 25 mg/kg, ip qd for 5 days; format: organism-based; set-up: dose 25 mg/kg, route intraperitoneal; details: in vivo, 120 h; method in brief: as §1
# Mus musculus [18] = experiment: Toxicity in BDF1 mouse allografted with mouse L1210 cells assessed as mortality at 200 mg/kg, ip qd for 5 days; format: organism-based; set-up: dose 200 mg/kg, route intraperitoneal; details: in vivo, 120 h; method in brief: as §6
# Rattus norvegicus [19] = experiment: Diabetogenic activity in Wistar rat assessed as increase in blood sugar level at 65 mg/kg, iv administered as single dose by glucose oxidase method; format: ADME, organism-based; set-up: dose 65 mg/kg, route intravenous; details: in vivo; method in brief: as §2
# L1210 [20] = experiment: Antitumor activity against mouse L1210 cells allografted in BDF1 mouse assessed as increase in host lifespan at 100 mg/kg, ip qd for 5 days relative to control; format: functional; details: 120 h, route intraperitoneal; method in brief: as §6
# Rattus norvegicus [21] = experiment: Diabetogenic activity in Wistar rat assessed as increase in blood sugar level at 20 mg/kg, ip qd for 1 month measured 24 hrs last drug dosage by glucose oxidase method; format: ADME, organism-based; set-up: dose 20 mg/kg, route intraperitoneal; details: in vivo
# Method in brief: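 Male Wistar rats, about 150 g, five per group. Drug in physiological saline given ip qd on days 1–30. Blood drawn 24 h after the last dose. Sugar measured by glucose oxidase.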
# [22] = Acute toxicity in iv dosed mouse; format: organism-based; details: in vivo
# Mus musculus [23] = experiment: Toxicity in BDF1 mouse allografted with mouse L1210 cells assessed as mortality at 100 mg/kg, ip qd for 5 days; format: organism-based; set-up: dose 100 mg/kg, route intraperitoneal; details: in vivo, 120 h; method in brief: as §6
# [24] = Therapeutic index, ratio of LD10 for JCL-ICR mouse to ED90 for mouse S180A cells allografted in ICR mouse; details: read-out: TI
# [25] = Antitumor activity against mouse S180A cells allografted in ip dosed ICR mouse administered qd for 5 days; format: functional; details: 120 h; method in brief: as §3
# Mus musculus [26] = experiment: Toxicity in ip dosed BDF1 mouse allografted with mouse L1210 cells assessed as optimal dose required for mortality administered qd for 5 days; format: organism-based; details: in vivo, 120 h
# [27] = Antitumor activity against mouse S180A allografted in ICR mouse assessed as tumor growth at 25 mg/kg, ip qd for 5 days measured on day 7 relative to control; format: functional; details: route intraperitoneal; method in brief: as §3
Structure (SMILES),Activity (Rattus norvegicus [2]),LD50 [4] [mg/kg],LD10 (Mus musculus [5]) [mg/kg],T/C [7] [%],Activity (Mus musculus [8]),MIC (Escherichia coli) [µg/mL],MIC (Shigella sonnei) [µg/mL],MIC (Salmonella typhi) [µg/mL],MIC (Klebsiella pneumoniae) [µg/mL],MIC (Pseudomonas fluorescens) [µg/mL],MIC (Staphylococcus aureus) [µg/mL],MIC (Proteus vulgaris) [µg/mL],MIC (Bacillus subtilis) [µg/mL],MIC (Micrococcus luteus) [µg/mL],further results
CCCCN(N=O)C(=O)N[C@H]1[C@@H](OC)O[C@H](CO)[C@@H](O)[C@@H]1O,Non-toxic,,,,,,,,,,,,,,Activity (Mus musculus [1]): Non-toxic; T/C [3]: 75%
CCO[C@H]1O[C@H](CO)[C@@H](O)[C@H](O)[C@H]1NC(=O)N(C)N=O,Non-toxic,2050,2000,38,Non-toxic,> 1000,> 1000,> 1000,> 1000,> 1000,> 1000,> 1000,> 1000,> 1000,selectivity ratio [6]: 2; ILS at 125 mg/kg (L1210 [9]): 64%; Activity (Mus musculus [10]): Non-toxic; Ratio (Mus musculus [11]): 2; MIC (Enterococcus faecalis): > 1000 µg/mL
CN(N=O)C(=O)N[C@@H](C=O)[C@@H](O)[C@H](O)[C@H](O)CO [STREPTOZOCIN],,360,235,26,Non-toxic,12.5,> 200,> 200,> 200,6.3,1.6,0.4,12.5,> 200,Activity (L1210 [12]): 23 mg/kg/day; ILS at 50 mg/kg (L1210 [13]): 44%; ILS at 200 mg/kg (L1210 [14]): 0%; LD50 [15]: 50 mg/kg; Activity (Mus musculus [16]): Non-toxic; Activity (Mus musculus [17]): Non-toxic; Activity (Mus musculus [18]): Non-toxic; Activity (Rattus norvegicus [19]): Toxic; ILS at 100 mg/kg (L1210 [20]): 76%; Activity (Rattus norvegicus [21]): Toxic; LD50 [22]: 275 mg/kg; Activity (Mus musculus [23]): Non-toxic; selectivity ratio [24]: 2.6; ED90 [25]: 90 mg/kg/day; Activity (Mus musculus [26]): 100 mg/kg/day; T/C [27]: 40%

# — ChEMBL document CHEMBL3272319, “Alkyl streptozotocin analogues with improved biological activities” (J Med Chem, 1976)
